STEP block: inhibitors of human striatal-enriched phosphatase STEP; P54829; AID 588621; recombinant STEP, OMFP fluorogenic substrate, fluorescence; inhibition, % at 20 µM; 360,000 tested, 0.25% active;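 active = inhibition at 20 µM, scaled per plate between control wells, above about 37%, limit read from the data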;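 note: 0% = DMSO with enzyme and substrate and 100% = substrate only without enzyme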
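Material: STEP (striatal-enriched tyrosine phosphatase) enzyme, cell-free | Medium: 50 mM Bis-Tris pH 6.0 with 2.5 mM DTT and 0.005% Tween 20 | Read-out: Percent inhibition scaled to no-enzyme and uninhibited-enzyme controls, plate-pattern corrected | Signal: Fluorescence read at 480 nm ex / 540 nm em | Times: 20 min reaction, room temperature, in the dark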
DNMT1 block: DNMT1 (human) enzyme inhibition; AID 588458; 360,000 tested, 0.83% active; DNMT1 molecular beacon, Hinp1I cleavage, fluorescence; P26358; inhibition (reported as % activation of signal), % at 10 µM; in the data active = inhibition above about 50%
Target sequence (P26358 504-1616 limits assumed): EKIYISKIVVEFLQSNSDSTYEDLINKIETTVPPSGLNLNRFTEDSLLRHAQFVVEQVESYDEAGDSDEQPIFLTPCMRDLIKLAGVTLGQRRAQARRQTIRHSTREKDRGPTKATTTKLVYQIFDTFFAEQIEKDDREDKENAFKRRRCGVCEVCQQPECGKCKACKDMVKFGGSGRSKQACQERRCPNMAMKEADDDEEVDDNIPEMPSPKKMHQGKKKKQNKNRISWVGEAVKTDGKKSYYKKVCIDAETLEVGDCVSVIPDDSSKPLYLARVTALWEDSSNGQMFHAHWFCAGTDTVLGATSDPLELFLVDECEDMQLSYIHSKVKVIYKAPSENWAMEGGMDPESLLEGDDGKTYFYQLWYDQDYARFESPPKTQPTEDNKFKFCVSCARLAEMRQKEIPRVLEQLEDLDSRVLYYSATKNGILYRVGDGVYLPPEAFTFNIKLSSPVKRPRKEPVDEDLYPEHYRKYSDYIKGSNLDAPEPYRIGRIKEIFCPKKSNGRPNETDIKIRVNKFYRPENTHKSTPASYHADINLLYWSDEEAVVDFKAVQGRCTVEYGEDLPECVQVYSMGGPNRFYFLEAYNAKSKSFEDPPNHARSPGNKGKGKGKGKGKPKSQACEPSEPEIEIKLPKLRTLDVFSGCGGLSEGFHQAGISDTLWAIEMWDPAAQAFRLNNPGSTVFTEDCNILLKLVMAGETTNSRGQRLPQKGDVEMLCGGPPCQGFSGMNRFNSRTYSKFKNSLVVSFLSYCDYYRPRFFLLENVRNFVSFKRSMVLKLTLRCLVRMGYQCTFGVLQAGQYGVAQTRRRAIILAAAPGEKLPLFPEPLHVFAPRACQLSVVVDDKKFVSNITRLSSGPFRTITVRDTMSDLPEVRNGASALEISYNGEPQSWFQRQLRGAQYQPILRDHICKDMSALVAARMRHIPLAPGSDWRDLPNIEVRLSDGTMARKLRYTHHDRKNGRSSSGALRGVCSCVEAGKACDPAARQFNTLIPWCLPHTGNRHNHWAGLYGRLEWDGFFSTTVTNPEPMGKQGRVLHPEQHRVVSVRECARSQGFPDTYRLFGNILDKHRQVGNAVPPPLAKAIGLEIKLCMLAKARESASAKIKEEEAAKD
Scp-1 inhibitor: blocks human Scp-1 phosphatase activity; Q9GZU7; Recombinant Scp1, phosphopeptide, malachite green phosphate absorbance; inhibition, % at 20 µM; 340,000 tested, 0.88% active; AID 493091;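 active = inhibition above about 50% at 20 µM, limit read from the data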;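 note: plate controls were DMSO wells with enzyme for no effect and wells lacking enzyme for full effect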
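assay system = SCP-1 phosphatase catalytic domain, residues 76-261 | buffer or medium = 50 mM Tris acetate pH 5.5, 0.005% Tween-20, 10 mM MgCl2 | incubation = enzyme reaction 45 min at room temperature, colour 5 min, stabilisation 30 min | signal = Phosphate-binding colour reagent, absorbance read at 630 nm | measure = % inhibition at 20 µM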
LMPTP block: blocks human LMPTP phosphatase | P24666 | recombinant LMPTP-A, OMFP fluorogenic substrate, fluorescence intensity | inhibition, % at 20 µM | 360,000 tested, 0.22% active | AID 651560;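 active = compounds that cut the enzyme signal by at least half of the control window in the single-dose screen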;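 note: plate controls were DMSO wells with enzyme plus substrate for no effect and substrate without enzyme for full effect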
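material = LMPTP-A | quantity = 0.625 nM enzyme | reagent = OMFP substrate, 400 µM final | buffer or medium = Bis-Tris pH 6.0, DTT, detergent | detection = endpoint fluorescence intensity from OMFP dephosphorylation | dosing = single 20 µM dose | read-out basis = % inhibition relative to no-enzyme and uninhibited control wells | control set = no-enzyme and uninhibited controls | timing = 50 min at room temperature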
SUMO1-SIM PPI: alters human SUMO1 binding to SIM partners; P63165; SUMO1 binding to a labelled peptide, TR-FRET, 1 h; inhibition, % at 20 µM; 360,000 tested, 0.33% active; AID 602429; in the data active = inhibition above about 37%
An asterisk follows results filed as active. Sampled rows, rich in hits. Any-hit rate of the full collection: about 1.7%.

Screening CCN1CCc2c(sc(NC(=S)NC(=O)c3ccccc3)c2C#N)C1 returned STEP block -3, DNMT1 block -5, Scp-1 inhibitor 9, LMPTP block 58* and SUMO1-SIM PPI -1.
NC(=O)c1c(NC(=O)Cn2nc(C(=O)O)c3ccccc3c2=O)sc2c1CCC2 was read as STEP block 0, DNMT1 block -13, Scp-1 inhibitor 17, LMPTP block 4 and SUMO1-SIM PPI 66*.
Screening O=C(CSc1nc(-c2ccccc2)nc2c1Cc1ccccc1O2)Nc1ccc(C(=O)O)cc1 returned STEP block 87*, DNMT1 block 88*, Scp-1 inhibitor 90*, LMPTP block 79* and SUMO1-SIM PPI 70*.
For Cc1c(Cl)cccc1NC(=O)CNC(=O)c1cn(-c2ccccc2)nc1-c1cccnc1 the results were STEP block 1, DNMT1 block -17, Scp-1 inhibitor 2, LMPTP block 0 and SUMO1-SIM PPI -1.
`COc1ccc(-c2cc(=O)oc3c(C)c(OCC(=O)Nc4cccnc4)ccc23)cc1` gave STEP block 27, DNMT1 block 15, Scp-1 inhibitor 25, LMPTP block 20 and SUMO1-SIM PPI 41*.
CCn1c(=NC(=O)c2ccc(N3C(=O)CCC3=O)cc2)sc2c(OC)ccc(OC)c21 was read as STEP block 4, DNMT1 block 2, Scp-1 inhibitor 58*, LMPTP block 4 and SUMO1-SIM PPI -30.
COc1ccc(CNC(=O)c2cc3c(=O)n4ccccc4nc3n(Cc3cccnc3)c2=N)cc1 was read as STEP block -3, DNMT1 block 3, Scp-1 inhibitor 5, LMPTP block 15 and SUMO1-SIM PPI -22.
`O=C1C=C(N2CCCCC2)c2ccccc2C1=O` gave STEP block 11, DNMT1 block 89*, Scp-1 inhibitor -4, LMPTP block 5 and SUMO1-SIM PPI 66*.
Screening CCCCCC(=O)Nc1nc(C)c(-c2csc(Nc3cc(OC)ccc3OC)n2)s1 returned STEP block 1, DNMT1 block -38, Scp-1 inhibitor 4, LMPTP block 2 and SUMO1-SIM PPI -1.
O=C(OCCC12CC3CC(CC(C3)C1)C2)c1ccc(NCc2cc(O)ccc2O)cc1 was read as STEP block 14, DNMT1 block 6, Scp-1 inhibitor 70*, LMPTP block 13 and SUMO1-SIM PPI 0.
For COc1ccccc1C(=O)Nc1ccnn1C1CCN(Cc2ccn[nH]2)CC1 the results were STEP block 0, DNMT1 block -1, Scp-1 inhibitor -7, LMPTP block -2 and SUMO1-SIM PPI 6.
CCOC(=O)c1ccc2ncc(C(=O)OCC)c(NCCN(C)C)c2c1 was read as STEP block -4, DNMT1 block 9, Scp-1 inhibitor -10, LMPTP block -2 and SUMO1-SIM PPI -4.
`Cc1csc(NC(=O)c2ccc(Br)s2)n1` gave STEP block -1, DNMT1 block -1, Scp-1 inhibitor 77*, LMPTP block 0 and SUMO1-SIM PPI 1.
Screening Cn1c2ccccc2c(=O)c2c(=O)n(-c3ccccc3)c(C3CCCCC3)nc21 returned STEP block 9, DNMT1 block 12, Scp-1 inhibitor 2, LMPTP block 2 and SUMO1-SIM PPI 9.
For CCN1/C(=C/c2ccc3cc(C)ccc3[n+]2C)Sc2ccc3sccc3c21 the results were STEP block 17, DNMT1 block -17, Scp-1 inhibitor 45, LMPTP block 77* and SUMO1-SIM PPI 24.
`CC[C@]12c3[nH]c4cc(-c5ccco5)ccc4c3CCN1C(=O)[C@@H](CC(=O)NCCc1ccccn1)C[C@@H]2C(=O)N1CCN(C(=O)c2ccco2)CC1` gave STEP block 6, DNMT1 block 4, Scp-1 inhibitor 1, LMPTP block -2 and SUMO1-SIM PPI 6.
For COC(=O)C1=C(O)/C(=C\c2ccc(OCC(=O)Nc3ccc(OC)cc3)cc2)N=C1C the results were STEP block 3, DNMT1 block -4, Scp-1 inhibitor -7, LMPTP block -1 and SUMO1-SIM PPI -13.
COc1cc(CC(NC(C)=O)C(=O)NC2CCN(c3nc(C)cc(C)c3C#N)CC2)cc(OC)c1 (configuration not stated) was read as STEP block -1, DNMT1 block 13, Scp-1 inhibitor 3, LMPTP block -1 and SUMO1-SIM PPI 42*.
For O=C(O)c1cc(C(=O)O)cc(-c2ccc(/C=c3/sc4nc5ccccc5n4c3=O)o2)c1 the results were Scp-1 inhibitor 70*.
CCCCNC(=O)c1nc(C2CCNCC2)oc1-c1cccc(C(F)(F)F)c1 was read as LMPTP block 60* and SUMO1-SIM PPI 11.
`C[C@@H]1CN([C@H](C)CO)C(=O)CCCn2cc(nn2)CO[C@H]1CN(C)C(=O)Nc1ccnc(N2CCOCC2)c1` gave STEP block 3, DNMT1 block 2, LMPTP block 14 and SUMO1-SIM PPI 108*.
Screening O=C(NCc1ccccc1)C1CCCN1C(=O)Nc1ccccc1[N+](=O)[O-] (configuration not stated) returned STEP block -1, DNMT1 block 3, Scp-1 inhibitor -7, LMPTP block 0 and SUMO1-SIM PPI -25.
Screening O=C1NC(=S)S/C1=C\c1ccc(SCc2ccco2)o1 returned STEP block 50*, DNMT1 block 103*, Scp-1 inhibitor 77*, LMPTP block 76* and SUMO1-SIM PPI 83*.
COc1ccc(NS(=O)(=O)c2ccc(C(=O)NCC3(N4CCOCC4)CCCCC3)cc2)cc1 was read as STEP block 0, DNMT1 block -4, Scp-1 inhibitor 0, LMPTP block 0 and SUMO1-SIM PPI 40*.
Screening O=C(COc1ccccc1)Nc1sc2c(c1C(=O)NCc1cccnc1)CCCC2 returned STEP block 4, DNMT1 block 30, Scp-1 inhibitor 7, LMPTP block 51* and SUMO1-SIM PPI -4.
CCOc1cc(/C=N/NC(=O)c2nnn(-c3nonc3N)c2C)ccc1OCc1cccc(F)c1 was read as STEP block -1, DNMT1 block 1, Scp-1 inhibitor -9, LMPTP block 2 and SUMO1-SIM PPI -2.
c1coc(-c2nnc(-c3ccco3)nn2)c1 was read as STEP block 91*, DNMT1 block 116*, Scp-1 inhibitor 71*, LMPTP block 21 and SUMO1-SIM PPI 92*.
`Cc1cc(C)c2cc(C(=O)N3CCN(c4ncccc4C(F)(F)F)CC3)[nH]c2c1` gave STEP block 0, DNMT1 block -8, Scp-1 inhibitor 3, LMPTP block 4 and SUMO1-SIM PPI -2.
For O=C(N/N=C/c1ccccn1)c1cc(-c2cccc3ccccc23)n[nH]1 the results were STEP block -1, DNMT1 block -6, Scp-1 inhibitor -3, LMPTP block 1 and SUMO1-SIM PPI -10.
For CN=C1SC(C(=O)Nc2ccccc2Cl)CC(=O)N1c1ccc(OC(F)(F)Cl)cc1 (configuration not stated) the results were STEP block 3, DNMT1 block 1, Scp-1 inhibitor -2, LMPTP block -2 and SUMO1-SIM PPI -4.

Bioassay records from PubChem BioAssay.
